ChEMBL document CHEMBL1124551, “Nucleic acid related compounds. 57. Synthesis, x-ray crystal structure, lipophilic partition properties, and antiretroviral activities of anomeric 3'-azido-2',3'-dideoxy-2,6-diaminopurine ribosides” (J Med Chem, 1989)

Columns and labels:
MT4 [1] = experiment: Effective dose required to inhibit HIV-induced cytopathogenicity in human MT-4 cells; format: functional; settings: read-out: ED50 (the source's name)
Method in brief: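 After 5 days at 37 °C, viable cells counted by trypan blue exclusion in a hemacytometer. ED₅₀ is the dose giving 50% protection against HIV-induced cytopathogenicity.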

[2] = Effective dose required to inhibit MSV-induced transformation in murine C3H cells; format: functional; settings: Mus musculus, read-out: ED50 (the source's name)
Method in brief: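 Confluent mouse embryo C3H monolayers were infected with 80 focus-forming units of MSV for 90 min. Medium was then replaced with fresh medium holding graded compound concentrations. After 6 days at 37 °C, transformation was scored microscopically. ED₅₀ is the dose that inhibits transformation by 50%.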

[3] = Toxic dose required to cause an alteration of normal C3H cell morphology; format: functional, Mus musculus
Method in brief: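 C3H cell cultures were exposed to graded compound concentrations and examined by microscope. TD is the dose that alters normal cell morphology.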

[4] = Ratio of CD50 and ED50 values against inhibition of HIV in MT-4 cells; format: functional, MT4
MT4 [5] = experiment: Cytotoxic dose required to reduce MT-4 cell viability by 50%

Structure (SMILES)	EC50 (MT4 [1]) [µM]	EC50 [2] [µM]	TD [3] [µM]	Ratio [4]	CD50 (MT4 [5]) [µM]
[N-]=[N+]=N[C@@H]1C[C@H](N2C=NC3C(=O)N=C(N)N=C32)O[C@@H]1CO (stereo not given in full)	2.8	6.2	>400	59	165
Nc1nc(N)c2ncn([C@H]3CC[C@@H](CO)O3)c2n1	3.5	19	> 200	115	404
